The text below walks through data of ChEMBL document CHEMBL1157359, “Binding of ceftobiprole and comparators to the penicillin-binding proteins of Escherichia coli, Pseudomonas aeruginosa, Staphylococcus aureus, and Streptococcus pneumoniae” (Antimicrob Agents Chemother, 2007).

Assay [1] can be described thus: Inhibition of bocillin FL binding to penicillin-susceptible Streptococcus pneumoniae OC 8865 penicillin-binding protein 2b. The method in brief:
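S. pneumoniae OC 8865 PBPs assayed in whole cells; drug competition followed by Bocillin FL labeling and imaging of labeled PBPs. IC50 is 50% inhibition of Bocillin FL binding compared with a no-drug control.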

Assay [2] in a line: Inhibition of bocillin FL binding to penicillin-resistant Streptococcus pneumoniae OC 8819 penicillin-binding protein 1b. Summed up: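 Whole S. pneumoniae cells were used rather than isolated membranes. Cells were competed with drug and then labeled with Bocillin FL, and PBP bands were visualized by fluorescence imaging. IC50 is the drug concentration that inhibits Bocillin FL binding to each PBP by 50% relative to a no-drug control.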

SMILES strings stand for the structures. Values after ≈ are worked out from the molar mass of the structure shown. Where only a bound is given, the exact number is not on record here.

Take `Nc1nc(/C(=N/O)C(=O)N[C@@H]2C(=O)N3C(C(=O)O)=C(/C=C4\CCN([C@@H]5CCNC5)C4=O)CS[C@H]23)ns1` [CEFTOBIPROLE]: the half-maximal inhibitory concentration (IC50) in assay [1] worked out at 0.06 µg/mL (≈ 0.112 µM). Consider `CO/N=C(\C(=O)N[C@@H]1C(=O)N2C(C(=O)O)=C(CSc3nc(=O)c(O)nn3C)CS[C@H]12)c1csc(N)n1` (stereo in doubt) [CEFTRIAXONE], for which the IC50 in assay [1] is above 1 µg/mL; in assay [2], 0.02 µg/mL (≈ 0.0361 µM).
